Measured values of several laboratories.
Effect on: cell growth or viability

| SMILES | cell line | technique | concentration | time | viability [%] |
| --- | --- | --- | --- | --- | --- |
| CC(=O)Nc1ccc(/C(C)=N/N=c2\sc(C(C)=O)nn2-c2ccc(C)cc2)cc1 | HepG2 | MTT | 5 µM |  | 86 |
| CC(C)(C)c1cnc(CSc2cnc(NC(=O)C3CCN(CCCCCCCCSc4cccc5c4C(=O)N(C4CCC(=O)NC4=O)C5=O)CC3)s2)o1 (stereo not shown) | HH | CCK-8 | 1 nM |  | 99.5 |
| CC(=O)c1nn(-c2ccccc2Cl)/c(=N/N=C(\C)c2ccc(NC(=O)c3ccccc3)cc2)s1 | HepG2 | MTT | 0.312 µM |  | 6.13 |
| CC(C)(C)c1cnc(CSc2cnc(NC(=O)C3CCN(C(=O)CCCSc4cccc5c4C(=O)N(C4CCC(=O)NC4=O)C5=O)CC3)s2)o1 (stereo not shown) | HH | CCK-8 | 1 µM |  | 8.16 |
| CC(=O)c1nn(-c2ccc(C)cc2)/c(=N/N=C(\C)c2ccc(NC(=O)c3ccccc3)cc2)s1 | HepG2 | MTT | 2.5 µM |  | 6.81 |
| CC(C)(C)c1cnc(CSc2cnc(NC(=O)C3CCN(CCCCCSc4cccc5c4CN(C4CCC(=O)NC4=O)C5=O)CC3)s2)o1 (stereo not shown) | HH | CCK-8 | 0.5 µM |  | 0 |
| CC(=NNC(=O)c1ccccc1)c1ccc(Nc2nnc(-c3ccc(Cl)cc3)c3ccccc23)cc1 | HepG2 | MTT | 0.312 µM | 24 h | 99.6 |
| CCOC(=O)c1nn(-c2cccc(Cl)c2)/c(=N/N=C(\C)c2ccc(NC(=O)c3ccc(Cl)cc3)cc2)s1 | HepG2 | MTT | 0.312 µM |  | 3.13 |
| S=C(Nc1ccccc1)Nc1ccc(Oc2nnc(-c3ccc(Cl)cc3)c3ccccc23)cc1 | HepG2 | MTT | 2.5 µM | 24 h | 18 |
| CCOC(=O)c1nn(-c2cccc(Cl)c2)/c(=N/N=C(\C)c2ccc(NC(=O)c3ccccc3)cc2)s1 | HepG2 | MTT | 78 nM |  | 81.9 |
| O=C(C=Cc1ccccc1)Nc1ccc(Oc2nnc(-c3ccc(Cl)cc3)c3ccccc23)cc1 | HepG2 | MTT | 1.25 µM | 24 h | 37.4 |
| CC(C)(C)c1cnc(CSc2cnc(NC(=O)C3CCN(CCCCCCCCSc4cccc5c4CN(C4CCC(=O)NC4=O)C5=O)CC3)s2)o1 (stereo not shown) | HH | CCK-8 | 0.25 µM |  | 0 |
| CC(=NNC(=O)c1ccncc1)c1ccc(Nc2nnc(-c3ccc(Cl)cc3)c3ccccc23)cc1 | HepG2 | MTT | 1.25 µM | 24 h | 5.31 |
| CC(C)(C)c1cnc(CSc2cnc(NC(=O)C3CCN(CCCCSc4cccc5c4C(=O)N(C4CCC(=O)NC4=O)C5=O)CC3)s2)o1 (stereo not shown) | HH | CCK-8 | 0.2 µM |  | 1.85 |
| CC(=NNC(=S)Nc1ccccc1)c1ccc(Nc2nnc(-c3ccc(Cl)cc3)c3ccccc23)cc1 | HepG2 | MTT | 10 µM | 24 h | 4.26 |
| CC(=NNC(=O)COc1ccc2c(C)c(Cc3ccccc3)c(=O)oc2c1C)c1ccc(Br)cc1 | HepG2 | MTT | 0.2 µg/mL |  | 62.9 |
